Screening results as filed in PubChem BioAssay.
NR2F2 inh: inhibitors of human COUP-TFII (NR2F2) | HEK293T NGFI-A luciferase reporter, luminescence | inhibition, % at 8.6 µM | 0.7% of 370,000 active | AID 686940;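 active = inhibition above a per-plate cutoff, mean inhibition of test wells between control levels plus 3 SD, cut at about 38% in these data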;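 also: cells cotransfected with COUP-TFII expression vector driving the NGFI-A reporter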
SMARCA2 act: increases SMARCA2 function in MMTV reporter cells. MG213 cells, MMTV-luciferase reporter, dexamethasone, overnight. activation, % at 9.1 µM. 1% of 370,000 active. AID 652017; in the data active = activation above about 7.8%
GalR3 antag: antagonists of human GalR3; O60755; inhibition, % at 3 µM; 0.44% of 360,000 active; AID 651719; HEK293 GalR3-CNG cAMP membrane potential fluorescence; galR3 body fused to GalR1 C-terminus;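 active = inhibition above the screen-wide average plus 3 SD, cut at about 13% in these data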;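 also: forskolin and galanin both at EC90 stimulate the cells; cAMP rise reported by CNG channel membrane potential dye signal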
Target sequence (O60755 1-299 limits assumed): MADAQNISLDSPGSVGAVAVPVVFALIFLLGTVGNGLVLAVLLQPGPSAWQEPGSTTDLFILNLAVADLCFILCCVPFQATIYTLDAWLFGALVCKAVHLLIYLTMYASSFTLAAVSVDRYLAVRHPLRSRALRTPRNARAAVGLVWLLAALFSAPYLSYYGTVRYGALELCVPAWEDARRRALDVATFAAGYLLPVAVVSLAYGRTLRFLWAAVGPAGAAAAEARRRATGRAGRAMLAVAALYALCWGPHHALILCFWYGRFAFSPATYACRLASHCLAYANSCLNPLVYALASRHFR
NR2E3 ag-1: activates human NR2E3 receptor; CHO-S Gal4-NCOR/VP16-NR2E3 two-hybrid, luciferase; inhibition of corepressor binding, % at 3.98 µM; 0.35% of 360,000 active; AID 602229;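 active = inhibition above the mean of all tested compounds plus 3 SD, cut at about 70% in these data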;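 also: higher means lower luciferase signal from less NR2E3 corepressor binding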
NR2E3 ag-2: agonists of human nuclear receptor NR2E3. inhibition of corepressor binding, % at 4.78 µM. 0.12% of 320,000 active. Q9Y5X4. GST-NR2E3/biotin-RetCOR TR-FRET, 1536-well. AID 2300;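 active = percent inhibition above the cutoff of mean plus 3 SD of all tested compounds, set per screening campaign, cut at about 20% in these data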
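Material: NR2E3–RetCOR corepressor complex / Amount: 1.35 nM GST-NR2E3 / Medium: Tris pH 7.5 / Compound: single nominal compound dose of 4.8 µM / Incubation: 5 h at 4 °C / Technique: TR-FRET, Eu(K)-anti-GST donor, streptavidin-D2 acceptor, ex 340, em 617/671 nm / Read-out basis: percent loss of FRET ratio relative to control wells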
SMARCA2 conf: SMARCA2 activation, confirmation screen. 30% of 3,500 active. shares compounds with SMARCA2 act. activation, % at 9.1 µM. MG213 cells, MMTV-luciferase with dexamethasone, luminescence, overnight; MG213 cells expressing E1A, Rb sequestered; DMSO wells 0%, reference activator 100%;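 active = activation above its plate's cutoff, the mean activation of tested wells plus 3 SD, cut at about 7.9% in these data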
GAL4-VP16 Luc: counter-screen for SMARCA2 activators: GAL4-VP16 luciferase reporter activation | 41% of 3,500 active | AID 686939 | activation, % at 9.1 µM | HEK293 GAL4-VP16 pG5luc reporter, luciferase luminescence; scaled: DMSO wells 0%, SAHA wells 100% | shares compounds with SMARCA2 act;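 active = activation above the solvent-only control well mean plus 3 SD, averaged across control plates, cut at about 5.2% in these data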
Of the large screens only hits and unclear results are named; the others gave an inactive call (follow-up assays come after a bar, where shown). Shown are actives, neighbours in structure and some others; about 2.2% of the full set was active somewhere.

COC(=O)[C@]12C[C@H](CC(=O)NCCCN3CCCC3=O)C(=O)N(Cc3ccc4c(c3)OCO4)C1=C[C@H](C(C)C)O[C@@H]2C1CC1	none (no result: GalR3 antag, NR2E3 ag-1, NR2E3 ag-2)
COC(=O)[C@]12C[C@H](CC(=O)NCc3cccs3)C(=O)N(CCc3ccc(OC)c(OC)c3)C1=C[C@H](C1CCCC1)O[C@@H]2C	none (no result: GalR3 antag, NR2E3 ag-1, NR2E3 ag-2)
O=C(CC1(O)C(=O)Nc2cc(Cl)cc(Cl)c21)c1ccncc1 (stereo not drawn)	SMARCA2 act 11 | SMARCA2 conf inactive | GAL4-VP16 Luc inactive
COc1cccc(NC(=O)COc2ccc(Br)c(C)c2)c1	SMARCA2 act 9.9 | SMARCA2 conf inactive | GAL4-VP16 Luc inactive
COc1ccc(C(=O)N2CCC(N3CCN(c4ccccc4)CC3)CC2)cc1OC	none
Cc1ccc(NC(=O)NCc2c(C)nn(C)c2C)cc1Cl	none
CC(C)(C)c1ccc(C(=O)NCC(=O)NCc2ccccn2)cc1	SMARCA2 act 8.4 | SMARCA2 conf inactive | GAL4-VP16 Luc inactive
COc1ccc(COC[C@H](C)N2C[C@@H](C)[C@H](CN(C)S(=O)(=O)c3ccc(F)cc3)OCCCC[C@H](C)Oc3ccc(NC(=O)Nc4ccccc4)cc3C2=O)cc1	none (no result: SMARCA2 act, GalR3 antag, NR2E3 ag-1, NR2E3 ag-2)
COC(=O)[C@]12C[C@H](CC(=O)NCc3ccc(C)o3)C(=O)N(Cc3cccc4ccccc34)C1=C[C@H](C(C)C)O[C@@H]2C1CC1	none (no result: GalR3 antag, NR2E3 ag-1, NR2E3 ag-2)
COc1cc(C(=O)Nc2nc3ccccc3[nH]2)ccc1OC(F)F	none
O=C(CSc1nnc(COc2ccccc2)n1-c1ccccc1)Nc1ccc(S(=O)(=O)Nc2nccs2)cc1	none (no result: GalR3 antag, NR2E3 ag-1, NR2E3 ag-2)
C[C@H]1COc2cc(Br)ccc2S(=O)(=O)N1Cc1cn(Cc2ccc(F)cc2)nn1	none (no result: GalR3 antag, NR2E3 ag-1, NR2E3 ag-2)
O=C(Nc1cccc(F)c1)c1ccc(-n2cncn2)c2ccoc12	SMARCA2 act 12 (no result: NR2E3 ag-2) | SMARCA2 conf 8.2 | GAL4-VP16 Luc 8.7
O=C(NCc1ccccc1)N1CCC(c2nc3ccc(Cl)cc3[nH]2)CC1	none (no result: GalR3 antag, NR2E3 ag-1, NR2E3 ag-2)
CCN1CCN(c2ccc(S(=O)(=O)N3CCOCC3)cc2NC(=O)/C=C/c2ccc([N+](=O)[O-])cc2)CC1	SMARCA2 act 11 | SMARCA2 conf 35 | GAL4-VP16 Luc inactive
COc1ccc(-c2cc(=O)c3cc(O)ccc3o2)cc1	none
CCOc1ccc2nc(/N=C/c3c(C)[nH]n(-c4ccc(C)cc4)c3=O)sc2c1	SMARCA2 act 11 | SMARCA2 conf inactive | GAL4-VP16 Luc 6.5
CN(Cc1ccccc1)C(=O)c1cc(-c2ccc(Br)cc2)on1	SMARCA2 act 8.1 | SMARCA2 conf inactive | GAL4-VP16 Luc 5.3
CN(C)CCNc1ncnc2c1cnn2-c1ccc(Cl)cc1	SMARCA2 act 13 | SMARCA2 conf 11 | GAL4-VP16 Luc 12
CCCCNC(=O)CCC(=O)Nc1ccc2nc(N3CCOCC3)cc(C)c2c1	none
O=C(C=Cc1cccc(Cl)c1)c1ccccc1	SMARCA2 act 10 (no result: NR2E3 ag-2) | SMARCA2 conf inactive | GAL4-VP16 Luc inactive
O=C(CSc1nc2ccccc2c(=O)[nH]1)NC1CCCCC1	none (no result: SMARCA2 act, GalR3 antag, NR2E3 ag-1, NR2E3 ag-2)
CC#CC#Cc1cccc(=O)o1	SMARCA2 act 9.8 | SMARCA2 conf 15.2 | GAL4-VP16 Luc inactive
C=CCN1C(=O)[C@@H](CC(=O)N2CCCCC2)[C@]2(C(=O)OC)CCCCC=C12	none (no result: GalR3 antag, NR2E3 ag-1, NR2E3 ag-2)
COc1cccc(C(=O)/C=C/Nc2ccc(S(=O)(=O)Nc3onc(C)c3C)cc2)c1	SMARCA2 act 12 | SMARCA2 conf inactive | GAL4-VP16 Luc inactive
Cc1nnc(SCc2nc3ccccc3s2)n1N	SMARCA2 act 8.5 | SMARCA2 conf 8.2 | GAL4-VP16 Luc inactive
O=C(COC(=O)c1nc(Cl)ccc1Cl)c1ccc[nH]1	none
O=C(Cc1ccccc1)NC1CCCCN(Cc2ccc(Cl)cc2)C1=O (stereo not drawn)	none (no result: GalR3 antag, NR2E3 ag-1, NR2E3 ag-2)
COc1ccc(C2C(C(=O)Nc3cc(OC)ccc3OC)CCC(=O)N2c2ccc(OC)cc2)cc1 (stereo not drawn)	none (no result: GalR3 antag, NR2E3 ag-1, NR2E3 ag-2)
Cc1ccc(-n2c(=O)cc(N3CCC(C)CC3)[nH]c2=O)cc1	SMARCA2 act 8.2 | SMARCA2 conf inactive | GAL4-VP16 Luc inactive
COc1ccc(C(=O)NNC(=O)c2ccc3ccccc3n2)cc1	SMARCA2 act 15 | SMARCA2 conf inactive | GAL4-VP16 Luc inactive
O=C1CCC[C@H]2C[C@H](NCc3cccnc3)CC[C@]23CCCN13	none (no result: SMARCA2 act, GalR3 antag, NR2E3 ag-1, NR2E3 ag-2)
